For 38 sequences, folding enthalpy and Tm results are on record in the array DNA melting data of Ke et al. (doi:10.1101/2024.01.08.574731).

Data set [1] is described as follows: folding enthalpy; higher = less favourable; fluorescence melt of hairpins on a sequencing array, two-state fit. Conditions: sodium 0.088 M. The procedure, abridged: (§1)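 Melting temperature and folding enthalpy were derived from bootstrapped two-state fits. The fitted temperatures were raised by 9.35 °C to agree with UV melts, and four replicates were combined by inverse variance. The underlying data were Cy3 fluorescence images of library hairpins, with annealed Cy3 and quencher oligos, on a sequenced MiSeq flow cell in 50 mM Na-HEPES pH 8.0, 25 mM NaCl, taken in 2.5 °C steps up to 60 °C, normalised to pre-quench Cy3 and to control constructs.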

The nature of data set [2]: melting temperature; fluorescence melt of hairpins on a sequencing array, two-state fit, raised by 9.35 °C to match UV melts. Particulars: sodium 0.088 M. An outline of the steps: as §1

For GATCGCTTGGGCGATC ((((((....)))))), the folding enthalpy in data set [1] is -116 kJ/mol. In addition, the Tm in data set [2] was 69.1 °C.

Turning to GATCGGAAACGATC (((((....))))), the folding enthalpy in data set [1] was -120 kJ/mol. Further, the Tm in data set [2] was found to be 55.1 °C.

Turning to GATCGGAAATCCGATC ((((((....)))))), the folding enthalpy in data set [1] is -188 kJ/mol. In addition, in data set [2], the Tm stood at 54.5 °C.

For GATCGGAAGGCCGATC ((((((....)))))), the folding enthalpy in data set [1] is -150 kJ/mol. Also, the Tm in data set [2] was found to be 53.9 °C.

For GATCGGAATCCCGATC ((((((....)))))), in data set [1], the folding enthalpy is -152 kJ/mol. For the same sequence, the Tm in data set [2] worked out at 53.9 °C.

Turning to GATCGGACAGCCGATC ((((((....)))))), the folding enthalpy in data set [1] was -154 kJ/mol. For the same sequence, the Tm in data set [2] came to 52.4 °C.

For the sequence GATCGGACCACCGATC ((((((....)))))), in data set [1], the folding enthalpy was -156 kJ/mol. Moreover, in data set [2], the Tm was 56.9 °C.

In the case of GATCGGACCCCCGATC ((((((....)))))), the folding enthalpy in data set [1] was -138 kJ/mol. In data set [2], the Tm came out at 54.7 °C.

For GATCGGACCGCCGATC ((((((....)))))), the folding enthalpy in data set [1] is -167 kJ/mol. The Tm in data set [2] amounted to 54.6 °C.

For GATCGGACGGCCGATC ((((((....)))))), the folding enthalpy in data set [1] is -191 kJ/mol. Also, the Tm in data set [2] worked out at 59.3 °C.

With GATCGGAGACCGATC ((((((...)))))), the folding enthalpy in data set [1] is -129 kJ/mol. Besides, the Tm in data set [2] is 56.7 °C.

As for GATCGGAGGGCCGATC ((((((....)))))), the folding enthalpy in data set [1] is -156 kJ/mol. Moreover, in data set [2], the Tm turned out to be 55.1 °C.

Take GATCGGAGTCCCGATC ((((((....)))))): the folding enthalpy in data set [1] was -142 kJ/mol. For the same sequence, the Tm in data set [2] was 55.3 °C.

For the sequence GATCGGAGTCCGATC ((((((...)))))), in data set [1], the folding enthalpy was -161 kJ/mol. Also, the Tm in data set [2] stood at 54 °C.

Take GATCGGATCACCGATC ((((((....)))))): in data set [1], the folding enthalpy is -142 kJ/mol. Further, the Tm in data set [2] was 57.5 °C.

GATCGGCAAGCCGATC ((((((....)))))): in data set [1], the folding enthalpy is -128 kJ/mol. The Tm in data set [2] was 67 °C.

For GATCGGCACACCGATC ((((((....)))))), the folding enthalpy in data set [1] is -166 kJ/mol. Also, the Tm in data set [2] came out at 59 °C.

With GATCGGCACCCCGATC ((((((....)))))), the folding enthalpy in data set [1] is -133 kJ/mol. The Tm in data set [2] amounted to 56.6 °C.

As to GATCGGCACGCCGATC ((((((....)))))), in data set [1], the folding enthalpy is -132 kJ/mol. Moreover, the Tm in data set [2] came out at 67.8 °C.

On to GATCGGCATGCCGATC ((((((....)))))), for which, in data set [1], the folding enthalpy is -187 kJ/mol. The Tm in data set [2] was 67.4 °C.

Turning to GATCGGCATTCCGATC ((((((....)))))), the folding enthalpy in data set [1] was -157 kJ/mol. In addition, the Tm in data set [2] came to 57 °C.

In the case of GATCGGCCCACCGATC ((((((....)))))), the folding enthalpy in data set [1] was -174 kJ/mol. Further, the Tm in data set [2] is 58.2 °C.

With GATCGGCCGCCCGATC ((((((....)))))), the folding enthalpy in data set [1] was -169 kJ/mol. For the same sequence, the Tm in data set [2] was determined as 60.5 °C.

As for GATCGGCCTCCCGATC ((((((....)))))), the folding enthalpy in data set [1] is -146 kJ/mol. Also, the Tm in data set [2] was 55.8 °C.

Turning to GATCGGCGAAAGCCAATC (((.(((....))).))), the folding enthalpy in data set [1] was -71.6 kJ/mol. For the same sequence, the Tm in data set [2] was found to be 43.7 °C.

GATCGGCGACCCGATC ((((((....)))))): the folding enthalpy in data set [1] is -143 kJ/mol. In addition, the Tm in data set [2] worked out at 55.6 °C.

For the sequence GATCGGCGACCGATC ((((((...)))))), the folding enthalpy in data set [1] is -143 kJ/mol. The Tm in data set [2] is 56.4 °C.

For GATCGGCGGCCCGATC ((((((....)))))), the folding enthalpy in data set [1] is -148 kJ/mol. In addition, the Tm in data set [2] amounted to 55.5 °C.

With GATCGGCGGCCGATC ((((((...)))))), the folding enthalpy in data set [1] was -206 kJ/mol. Also, the Tm in data set [2] amounted to 58.1 °C.

Consider GATCGGCGGGCCGATC ((((((....)))))), for which the folding enthalpy in data set [1] was -163 kJ/mol. Further, in data set [2], the Tm came to 66.9 °C.

On to GATCGGCGTACCGATC ((((((....)))))), for which the folding enthalpy in data set [1] is -160 kJ/mol. The Tm in data set [2] was 59.5 °C.

Consider GATCGGCGTCCCGATC ((((((....)))))), for which the folding enthalpy in data set [1] was -168 kJ/mol. Also, the Tm in data set [2] amounted to 55.4 °C.

For GATCGGGAACCCGATC ((((((....)))))), the folding enthalpy in data set [1] is -177 kJ/mol. For the same sequence, in data set [2], the Tm is 63.7 °C.

As for GATCGGGACGCCGATC ((((((....)))))), the folding enthalpy in data set [1] was -153 kJ/mol. In addition, the Tm in data set [2] is 59.5 °C.

On to GATCGGGCAACCGATC ((((((....)))))), for which the folding enthalpy in data set [1] is -144 kJ/mol. The Tm in data set [2] is 65.4 °C.

For GATCGGGCAGCCGATC ((((((....)))))), the folding enthalpy in data set [1] was -169 kJ/mol. Besides, in data set [2], the Tm amounted to 59.3 °C.

For the sequence GATCGGGCCACCGATC ((((((....)))))), the folding enthalpy in data set [1] was -165 kJ/mol. The Tm in data set [2] is 67.5 °C.

On to GATCGGGCTCCGATC ((((((...)))))), for which the folding enthalpy in data set [1] is -150 kJ/mol. The Tm in data set [2] was 58.3 °C.
